Test results reported in ChEMBL document CHEMBL5260797, “N-(1-Benzyl-3,5-dimethyl-1H-pyrazol-4-yl)benzamides: Antiproliferative Activity and Effects on mTORC1 and Autophagy” (ACS Med Chem Lett, 2017).
In brackets after ≈: the same amount, converted by molar mass. Values belong to the molecule of their own block, whether it stands above or below them. Activity calls are given as the source filed them. No cut-off for these calls is given here.

Assays:
MIA PaCa-2 = assay: Antiproliferative activity against human MIA PaCa-2 cells assessed as cell viability measured after 72 hrs by MTT assay; type: functional, cell-based; conditions: MIA PaCa-2, 72 h
Outline: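 MIA PaCa-2 pancreatic cancer cells; EC50 values determined in triplicate.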

[1] = Metabolic stability in mouse plasma assessed as parent compound remaining measured after 6 hrs by LC-MS/MS analysis; type: ADME, cell-free; conditions: read-out: Stability
[2] = Metabolic stability in human plasma assessed as parent compound remaining measured after 6 hrs by LC-MS/MS analysis; type: ADME, cell-free; conditions: read-out: Stability
[3] = Metabolic stability in mouse liver microsomes assessed as half life at 1 uM by LC-MS/MS analysis; type: ADME, Microsome
[4] = Thermodynamic aqueous solubility of the compound at pH 7.4 measured after 48 hrs by UV-spectrometry method; type: physicochemical; conditions: read-out: Therm_solubility
[5] = Cytotoxicity against human ARPE-19 cells assessed as cell viability measured after 72 hrs by MTT assay; type: toxicity, cell-based
ARPE-19 [6] = assay: Induction of autophagy in human ARPE-19 cells assessed as increase in LC3-2 conversion at 10 uM measured after 4 hrs by Western blot analysis; type: functional, cell-based
Outline: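 ARPE-19 cells treated 4 h in complete medium without starvation with increasing concentrations (10, 25, 50 μM) or DMSO. LC3 detected by Western blot; LC3-II/actin ratio expressed as fold increase over DMSO control, n = 3.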

ARPE-19 [7] = assay: Induction of autophagy in human ARPE-19 cells assessed as increase in LC3-labeled punctae at 25 uM measured after 4 hrs by immunofluorescence analysis relative to control; type: functional, cell-based
Outline: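 ARPE-19 cells treated 4 h at 25 μM in complete medium without starvation, or with DMSO. LC3 punctae detected by immunofluorescence, with CD63 as late endosomal/lysosomal marker.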

ARPE-19 [8] = assay: Induction of autophagy in human ARPE-19 cells assessed as fold increase in LC3 turnover at 25 uM measured after 4 hrs by Western blot analysis; type: functional
Outline: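 ARPE-19 human retinal pigment epithelial cells exposed 4 h to compound or DMSO in complete medium without starvation. LC3 conversion read by Western blot as LC3-II/actin ratio and expressed as fold increase over DMSO control, n = 3.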

ARPE-19 [9] = assay: Reduction in autophagic flux in human ARPE-19 cells at 25 uM incubated for 4 hrs in complete medium in presence of bafilomycin; type: functional, cell-based
Outline: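 ARPE-19 cells in full medium with 100 nM bafilomycin plus compound or DMSO. Autophagic flux read as LC3-II by Western blot.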

mTORC1 (Homo sapiens) [10] = target: T1, mTORC1 (Homo sapiens) (UniProt P42345+Q8N122+Q9BVC4); assay: Inhibition of mTORC1 in human ARPE19 cells at 10 to 50 uM measured after 4 hrs by Western blot analysis related to control; type: cell-based; conditions: ARPE-19, dose 10-50 µM
T1 sequence (Q8N122 whole entry, looked up, other chains not shown): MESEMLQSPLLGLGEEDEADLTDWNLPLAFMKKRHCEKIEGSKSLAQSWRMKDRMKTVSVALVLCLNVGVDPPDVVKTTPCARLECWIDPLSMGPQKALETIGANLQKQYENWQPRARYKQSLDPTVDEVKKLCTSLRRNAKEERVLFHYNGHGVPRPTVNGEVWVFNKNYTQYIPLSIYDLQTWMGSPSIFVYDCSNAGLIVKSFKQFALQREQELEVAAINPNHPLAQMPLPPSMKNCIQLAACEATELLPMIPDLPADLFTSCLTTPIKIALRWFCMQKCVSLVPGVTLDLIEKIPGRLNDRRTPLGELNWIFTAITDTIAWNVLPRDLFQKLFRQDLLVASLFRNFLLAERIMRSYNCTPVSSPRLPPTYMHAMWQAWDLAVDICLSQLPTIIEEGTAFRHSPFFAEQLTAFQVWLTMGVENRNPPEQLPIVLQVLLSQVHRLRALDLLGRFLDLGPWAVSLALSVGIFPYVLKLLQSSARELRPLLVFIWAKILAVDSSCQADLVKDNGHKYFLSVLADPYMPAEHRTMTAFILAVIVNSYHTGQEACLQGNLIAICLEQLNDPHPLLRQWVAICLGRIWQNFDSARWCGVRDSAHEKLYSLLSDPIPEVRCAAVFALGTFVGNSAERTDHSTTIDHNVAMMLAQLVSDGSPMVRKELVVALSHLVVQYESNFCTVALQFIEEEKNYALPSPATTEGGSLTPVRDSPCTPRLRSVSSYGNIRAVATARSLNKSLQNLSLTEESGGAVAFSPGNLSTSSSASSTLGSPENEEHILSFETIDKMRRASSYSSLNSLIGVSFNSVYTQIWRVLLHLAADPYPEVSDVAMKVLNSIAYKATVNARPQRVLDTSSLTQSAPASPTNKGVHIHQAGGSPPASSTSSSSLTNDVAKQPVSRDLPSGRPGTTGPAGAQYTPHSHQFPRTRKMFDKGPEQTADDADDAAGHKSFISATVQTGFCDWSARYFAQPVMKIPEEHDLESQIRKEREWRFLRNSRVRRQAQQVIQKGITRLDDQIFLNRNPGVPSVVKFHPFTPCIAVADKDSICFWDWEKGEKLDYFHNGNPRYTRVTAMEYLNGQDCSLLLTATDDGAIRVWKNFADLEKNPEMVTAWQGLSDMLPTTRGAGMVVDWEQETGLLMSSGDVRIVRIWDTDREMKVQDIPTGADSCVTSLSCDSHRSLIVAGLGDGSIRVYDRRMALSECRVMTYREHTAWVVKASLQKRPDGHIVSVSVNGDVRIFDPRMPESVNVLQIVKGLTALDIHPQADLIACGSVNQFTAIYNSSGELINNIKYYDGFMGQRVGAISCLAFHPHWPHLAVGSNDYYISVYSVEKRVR
T1 sequence (Q9BVC4 whole entry, looked up, other chains not shown): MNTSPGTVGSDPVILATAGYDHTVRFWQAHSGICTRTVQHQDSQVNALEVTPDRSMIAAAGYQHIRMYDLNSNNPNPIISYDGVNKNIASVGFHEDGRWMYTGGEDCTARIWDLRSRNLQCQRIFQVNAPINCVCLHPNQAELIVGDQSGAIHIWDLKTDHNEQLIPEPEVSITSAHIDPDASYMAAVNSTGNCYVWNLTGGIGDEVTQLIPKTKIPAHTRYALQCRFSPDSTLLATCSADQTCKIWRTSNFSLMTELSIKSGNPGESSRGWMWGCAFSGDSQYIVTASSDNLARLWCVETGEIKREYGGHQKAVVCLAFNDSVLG
Outline: (§1)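 ARPE-19 cells treated 4 h without starvation with increasing concentrations or DMSO. Basal mTORC1 activity measured by Western blot as phosphorylated P70/total P70, with DMSO set to 100%.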

mTORC1 (Homo sapiens) [11] = target: T1, mTORC1 (Homo sapiens); assay: Inhibition of mTORC1 in human ARPE19 cells measured after 4 hrs by Western blot analysis; type: cell-based; conditions: ARPE-19, dose 10-50 µM; outline: as §1
mTORC1 (Homo sapiens) [12] = target: T1, mTORC1 (Homo sapiens); assay: Inhibition of mTORC1 in human ARPE19 cells assessed as decrease in P70/total P70 phosphorylation level at 10 uM measured after 4 hrs by Western blot analysis; type: cell-based; conditions: ARPE-19; outline: as §1
ARPE-19 [13] = assay: Induction of autophagy in human ARPE-19 cells assessed as LC3 level at 25 uM measured after 4 hrs under starvation/refeed condition by immunofluorescence analysis; type: functional, cell-based
Outline: (§2)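 ARPE-19 cells starved 4 h in EBSS, then refed 1 h in complete medium containing 25 μM compound or DMSO. LC3 punctae imaged by immunofluorescence, with CD63 co-stain.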

ARPE-19 [14] = assay: Induction of autophagy in human ARPE-19 cells assessed as LC3 accumulation at 25 to 50 uM measured after 4 hrs under refeed condition by immunofluorescence analysis; type: functional, cell-based; conditions: dose 25-50 µM
ARPE-19 [15] = assay: Induction of autophagy in human ARPE-19 cells assessed as appearance of LC3 non-uniformed shapes at 25 uM pretreated for 30 mins with cells followed by incubation for 4 hrs under starvation condition by immunofluorescence analysis; type: functional, cell-based; conditions: time 4.5 hrs
Outline: (§3)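 ARPE-19 cells starved 4 h in EBSS with 25 μM compound or DMSO. LC3-labeled structures imaged by immunofluorescence, with CD63 as late endosomal/lysosomal marker.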

ARPE-19 [16] = assay: Induction of autophagy in human ARPE-19 cells assessed as LC3 enlarged structures at 25 uM pretreated for 30 mins with cells followed by incubation for 4 hrs under starvation condition by immunofluorescence analysis; type: functional, cell-based; conditions: time 4.5 hrs; outline: as §3
ARPE-19 [17] = assay: Induction of autophagy in human ARPE-19 cells assessed as decrease in LC3-2/actin ratio at 10 uM pretreated for 30 mins with cells followed by incubation for 4 hrs under starvation condition by Western blot analysis; type: functional, cell-based; conditions: time 4.5 hrs
Outline: (§4)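 ARPE-19 cells pretreated 30 min at 10 μM (or DMSO). Then 4 h with compound in EBSS starvation medium, or in EBSS with 100 nM bafilomycin. LC3-II/actin quantified by Western blot as fold of DMSO control, n = 3.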

ARPE-19 [18] = assay: Induction of autophagy in human ARPE-19 cells assessed as decrease in LC3-2/actin ratio at 10 uM pretreated for 30 mins with cells followed by incubation for 4 hrs under starvation condition in presence of bafilomycin by Western blot analysis; type: functional, cell-based; conditions: time 4.5 hrs; outline: as §4
[19] = Metabolic stability in mouse plasma assessed as parent compound remaining measured after 24 hrs by LC-MS/MS analysis; type: ADME, cell-free; conditions: read-out: Stability
[20] = Metabolic stability in human plasma assessed as parent compound remaining measured after 24 hrs by LC-MS/MS analysis; type: ADME, cell-free; conditions: read-out: Stability
mTORC1 (Homo sapiens) [21] = target: T1, mTORC1 (Homo sapiens); assay: Inhibition of mTORC1 reactivation in human ARPE-19 cells assessed as reduction of 4E-BP1 phosphorylation at 10 uM preincubated for 4 hrs under starvation/refeed condition measured after 1 hr in complete medium by Western blot analysis; type: cell-based; conditions: time 5.0 hrs
Outline: (§5)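 ARPE-19 cells starved 4 h in EBSS, then refed 1 h in complete medium with 10 μM compound or DMSO. mTORC1 reactivation read by Western blot as phosphorylation of P70 and 4EBP1.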

mTORC1 (Homo sapiens) [22] = target: T1, mTORC1 (Homo sapiens); assay: Inhibition of mTORC1 reactivation in human ARPE-19 cells assessed as reduction of P70 phosphorylation at 10 uM preincubated for 4 hrs under starvation/refeed condition measured after 1 hr in complete medium by Western blot analysis; type: cell-based; conditions: time 5.0 hrs; outline: as §5
ARPE-19 [23] = assay: Induction of autophagy in human ARPE-19 cells assessed as appearance of abnormal punctae at 25 uM measured after 1 hr under starvation/refeed condition by immunofluorescence analysis; type: functional, cell-based; outline: as §2
mTORC1 (Homo sapiens) [24] = target: T1, mTORC1 (Homo sapiens); assay: Inhibition of mTORC1 reactivation in human ARPE-19 cells at 25 to 50 uM preincubated for 4 hrs under starvation/refeed condition measured after 1 hr in complete medium by Western blot analysis; type: cell-based; conditions: dose 25-50 µM, time 5.0 hrs
ARPE-19 [25] = assay: Inhibition of autophagy in human ARPE-19 cells assessed as fold decrease in LC3 turnover at 10 uM pretreated for 30 mins with cells followed by incubation for 4 hrs under starvation condition by Western blot analysis; conditions: time 4.5 hrs

EC50 (MIA PaCa-2): 8 µM
SMILES: CNC(=O)c1cccc(Cn2nc(C)c(NC(=O)c3ccc(COc4ccc(OC)cc4)cc3)c2C)c1

EC50 (MIA PaCa-2): 2.1 µM
SMILES: CNC(=O)c1cccc(Cn2nc(C)c(NC(=O)c3ccc(COc4ccccc4C)cc3)c2C)c1

EC50 (MIA PaCa-2): 10 µM
SMILES: Cc1nn(Cc2ccccc2)c(C)c1NC(=O)c1ccc(COc2ccccc2)cc1

EC50 (MIA PaCa-2): 4.2 µM
SMILES: CNC(=O)c1cccc(Cn2nc(C)c(NC(=O)c3ccc(COc4ccc(Cl)cc4)cc3)c2C)c1

EC50 (MIA PaCa-2): 14 µM
SMILES: CCN(CC)CCCC(C)Nc1ccnc2cc(Cl)ccc12 (centres undefined) [CHLOROQUINE]

EC50 (MIA PaCa-2): 6.4 µM
SMILES: Cc1nn(Cc2cccc(C(=O)Nc3ccccc3)c2)c(C)c1NC(=O)c1ccc(COc2ccccc2)cc1

EC50 (MIA PaCa-2): 6.2 µM
SMILES: CNC(=O)c1cccc(Cn2nc(C)c(NC(=O)c3ccc(COc4cccc(C)c4)cc3)c2C)c1

SMILES: CNC(=O)c1cccc(Cn2nc(C)c(NC(=O)c3ccc(COc4ccc(C(F)(F)F)cc4)cc3)c2C)c1
EC50 (MIA PaCa-2): 0.8 µM
remaining at 6 h [1]: 91%
remaining at 6 h [2]: 99%
half-life at 1 µM [3]: 1 h
solubility thermodynamic at 48 h [4]: 67.3 µM (≈ 36.1 µg/mL)
EC50 at 72 h [5]: 47.9 µM
Activity (ARPE-19 [6]): Active
Activity (ARPE-19 [7]): Active
fold change (FC) (ARPE-19 [8]): 2.7
Activity (ARPE-19 [9]): inactive
inhibition (mTORC1 (Homo sapiens) [10]): 46%
inhibition (mTORC1 (Homo sapiens) [11]): Dose-Dependent Effect
inhibition (mTORC1 (Homo sapiens) [12]): Active
Activity (ARPE-19 [13]): Active
Activity (ARPE-19 [14]): Active
Activity (ARPE-19 [15]): Active
Activity (ARPE-19 [16]): Active
Activity (ARPE-19 [17]): Active
Activity (ARPE-19 [18]): inactive
remaining at 24 h [19]: 77%
remaining at 24 h [20]: 100%
Activity (mTORC1 (Homo sapiens) [21]): inactive
Activity (mTORC1 (Homo sapiens) [22]): inactive
Activity (ARPE-19 [23]): Active
inhibition (mTORC1 (Homo sapiens) [24]): Active
fold change (FC) (ARPE-19 [25]): 1.2

EC50 (MIA PaCa-2): 5.9 µM
SMILES: CNC(=O)c1cccc(Cn2nc(C)c(NC(=O)c3ccc(COc4cccc(Cl)c4)cc3)c2C)c1

EC50 (MIA PaCa-2): 8.9 µM
SMILES: Cc1nn(Cc2cccc(C(=O)NC(C)C)c2)c(C)c1NC(=O)c1ccc(COc2ccccc2)cc1

EC50 (MIA PaCa-2): 9.2 µM
SMILES: Cc1nn(Cc2cccc(C(N)=O)c2)c(C)c1NC(=O)c1ccc(COc2ccccc2)cc1

EC50 (MIA PaCa-2): 2.3 µM
SMILES: CNC(=O)c1cccc(Cn2nc(C)c(NC(=O)c3ccc(COc4cccc(C(F)(F)F)c4)cc3)c2C)c1

EC50 (MIA PaCa-2): 6.4 µM
SMILES: Cc1nn(Cc2cccc(C(=O)N(C)C)c2)c(C)c1NC(=O)c1ccc(COc2ccccc2)cc1

EC50 (MIA PaCa-2): 6.2 µM
SMILES: CNC(=O)c1cccc(Cn2nc(C)c(NC(=O)c3ccc(COc4cccc(OC)c4)cc3)c2C)c1
